From ChEMBL document CHEMBL1155293 (Eur J Med Chem, 2009) come the findings set out here.

The test system of series [1] is Mus musculus. As to the kind of experiment: Antinociceptive activity in Swiss mouse by inhibition of acetic acid-induced abdominal constriction at 10 mg/kg, ip after 20 mins. In kind it is functional. Particulars: Abdomen, route intraperitoneal. A digest of the protocol:
(§1)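 Male Swiss mice (25–30 g) were pretreated i.p. 30 min before i.p. acetic acid (0.6%): 10 mg/kg for screening, or 3, 6 and 10 mg/kg for dose-response. Controls received vehicle (0.9% NaCl and Tween 80, 10 ml/kg i.p.). Abdominal constrictions plus stretching were counted cumulatively over 20 min at 23 ± 2 °C. Inhibition is relative to controls; ID50 by linear regression.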

The subject of series [2] is Mus musculus. As to the kind of experiment: Antinociceptive activity in ip dosed Swiss mouse by inhibition of acetic acid-induced abdominal constriction after 20 mins. In kind it is functional. The settings on record: Abdomen, read-out: ID50 (the source's name). In outline:
as §1

Series [3] in a line: Lipophilicity, log P of the compound. The series is classed as physicochemical. The settings on record: octanol/water.
Series [4] relates to Mus musculus. As to the kind of experiment: Antinociceptive activity against formalin-induced pain in ip dosed Swiss mouse assessed as reduction of time spent in paw licking. The series is classed as functional. Particulars: for ED50: read-out: ID50 (the source's name). A digest of the protocol:
(§2)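 Swiss mice, 6–8 per group, housed at 22 ± 2 °C on a 12 h light/dark cycle. Compound given i.p. at 6, 10 or 30 mg/kg in Tween 80/0.9% NaCl vehicle (Tween ≤5%) before intraplantar formalin. Licking was scored for the first phase (0–5 min) and second phase (15–30 min). Mean ± SEM of six values; ID50 by linear regression with 95% confidence limits.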

Series [5] concerns Mus musculus. The series can be described thus: Antinociceptive activity against formalin-induced pain in Swiss mouse assessed as reduction of time spent in paw licking and biting at 10 mg/kg, ip after 15 to 30 mins. The settings on record: route intraperitoneal. On the set-up: scale not given: the % may be the effect or the level left. In kind it is functional. A digest of the protocol: as §2

Series [6] relates to Mus musculus. As to the kind of experiment: Antinociceptive activity against glutamate-induced pain in Swiss mouse assessed as reduction in time spent on paw licking and biting at 60 mg/kg, ip. In kind it is functional. On the set-up: scale not given: the % may be the effect or the level left. Particulars: route intraperitoneal. A digest of the protocol: (§3)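 Dosing was i.p. at 10, 30 or 60 mg/kg, 30 min before intraplantar glutamate (30 µmol/paw) into the right hindpaw. Time spent licking or biting the injected paw was timed from 0 to 15 min. Mean ± SEM of six values; ID50 from linear regression as geometric mean with 95% confidence limits. ANOVA with Newman–Keuls test.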

Series [7] deals with Mus musculus. As to the kind of experiment: Antinociceptive activity against formalin-induced pain in Swiss mouse assessed as reduction of time spent in paw licking and biting at 30 mg/kg, ip after 15 to 30 mins. In kind it is functional. On the set-up: scale not given: the % may be the effect or the level left. The settings on record: route intraperitoneal. A digest of the protocol:
as §2

In series [8] the test system is Mus musculus. The series can be described thus: Antinociceptive activity in ip dosed Swiss mouse by inhibition of formalin induced pain after 15 to 30 mins. The series is classed as functional. The settings on record: read-out: ID50 (the source's name). In outline: as §2
Series [9] relates to Mus musculus. The series can be described thus: Antinociceptive activity against glutamate-induced pain in ip dosed Swiss mouse assessed as reduction in time spent on paw licking and biting. The series is classed as functional. In outline: as §3
Series [10] relates to Mus musculus. The series can be described thus: Antinociceptive activity against glutamate-induced pain in Swiss mouse assessed as reduction in time spent on paw licking and biting at 30 mg/kg, ip. In kind it is functional. The arrangement: scale not given: the % may be the effect or the level left. Particulars: route intraperitoneal. In outline:
as §3

Series [11] relates to Mus musculus. As to the kind of experiment: Antinociceptive activity in Swiss mouse assessed as reduction in response latency at 10 mg/kg, ip after 30 mins by hot plate method. The series is classed as functional, organism-based. On the set-up: dose 10 mg/kg. In outline:
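Mice received saline, morphine 10 mg/kg s.c., or test compound 10 mg/kg i.p. 30 min before testing on a hot plate at 56 ± 1 °C. Latency to hindpaw licking, paw shaking or jumping was recorded. Mice with baseline latency above 20 s were excluded; cut-off was 30 s. Mean ± SEM of six values.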

The test system of series [12] is Mus musculus. As to the kind of experiment: Antinociceptive activity in po dosed Swiss mouse by inhibition of acetic acid-induced abdominal constriction. In kind it is functional. Particulars: Abdomen, read-out: ID50 (the source's name). In outline: (§4)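 Oral dosing of male Swiss mice (25–30 g) at 100, 250 and 500 mg/kg, 30 min before i.p. acetic acid (0.6%). Vehicle was Tween 80 in 0.9% NaCl. Abdominal constrictions with stretching were counted cumulatively for 20 min at 23 ± 2 °C. Inhibition is relative to vehicle controls; mean ± SEM of six values.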

Series [13] concerns Mus musculus. The series can be described thus: Antinociceptive activity against formalin-induced pain in Swiss mouse assessed as reduction of time spent in paw licking and biting at 10 mg/kg, ip after 0 to 5 mins. On the set-up: scale not given: the % may be the effect or the level left. In kind it is functional. Particulars: route intraperitoneal. In outline:
as §2

Series [14] concerns Mus musculus. The series can be described thus: Antinociceptive activity in ip dosed Swiss mouse by inhibition of formalin induced pain after 0 to 5 mins. In kind it is functional. The settings on record: read-out: ID50 (the source's name). A digest of the protocol:
as §2

The subject of series [15] is Mus musculus. As to the kind of experiment: Antinociceptive activity in Swiss mouse by inhibition of acetic acid-induced abdominal constriction at 250 mg/kg, po after 20 mins. The series is classed as functional, Abdomen. On the set-up: scale not given: the % may be the effect or the level left. In outline:
as §4

In series [16] the test system is Mus musculus. The series can be described thus: Antinociceptive activity in Swiss mouse by inhibition of acetic acid-induced abdominal constriction at 100 mg/kg, po after 20 mins. The arrangement: scale not given: the % may be the effect or the level left. The series is classed as functional, Abdomen. A digest of the protocol: as §4
Series [17] relates to Mus musculus. The series can be described thus: Antinociceptive activity against capsaicin-induced neurogenic pain in Swiss mouse by reduction of paw licking response at 30 mg/kg, ip. On the set-up: scale not given: the % may be the effect or the level left. The settings on record: route intraperitoneal. In kind it is functional. In outline:
(§5)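 Capsaicin dissolved in absolute ethanol (final ≤5%), injected intraplantarly. Test compound given i.p. at 10, 30 and 60 mg/kg, 30 min before capsaicin, in Tween 80 plus 0.9% NaCl. Time spent licking the injected paw was timed over 5 min. Data are mean ± SEM; ID50 from linear regression as geometric mean with 95% confidence limits. ANOVA with Newman–Keuls test.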

Series [18] has as its system Mus musculus. As to the kind of experiment: Antinociceptive activity in Swiss mouse by inhibition of acetic acid-induced abdominal constriction at 500 mg/kg, po after 20 mins. The series is classed as functional, Abdomen. The arrangement: scale not given: the % may be the effect or the level left. In outline:
as §4

Series [19] has as its system Mus musculus. As to the kind of experiment: Antinociceptive activity against capsaicin-induced neurogenic pain in ip dosed Swiss mouse by reduction of paw licking response. The series is classed as functional. In outline:
as §5

For series [20], the system named is Mus musculus. As to the kind of experiment: Antinociceptive activity against glutamate-induced pain in Swiss mouse assessed as reduction in time spent on paw licking and biting at 10 mg/kg, ip. The series is classed as functional. The arrangement: scale not given: the % may be the effect or the level left. Particulars: route intraperitoneal. A digest of the protocol: as §3

The subject of series [21] is Mus musculus. The series can be described thus: Antinociceptive activity against formalin-induced pain in Swiss mouse assessed as reduction of time spent in paw licking and biting at 30 mg/kg, ip after 0 to 5 mins. The settings on record: route intraperitoneal. The arrangement: scale not given: the % may be the effect or the level left. The series is classed as functional. A digest of the protocol: as §2

Series [22] relates to Mus musculus. The series can be described thus: Antinociceptive activity against capsaicin-induced neurogenic pain in Swiss mouse by reduction of paw licking response at 60 mg/kg, ip. The arrangement: scale not given: the % may be the effect or the level left. In kind it is functional. The settings on record: route intraperitoneal. A digest of the protocol: as §5
The mark [23] stands for this setting: read-out: ID50 (the source's name).

The inhibition in vivo is the relative decrease from the control value, in per cent. The logP is the decadic logarithm of the partition coefficient of the neutral form, usually between octanol and water.

Calls of active or inactive are those of the source. A value given as a limit tells only on which side of the number the result lay.

For `CC(=O)Oc1ccccc1C(=O)O` [ASPIRIN], 10 mg/kg produced 35% inhibition in vivo with Mus musculus [1]. For the same compound, the ED50 is 125 µmol/kg with Mus musculus [2] and 123 µmol/kg in the series with Mus musculus [4]. Moreover, in series [3], the logP stood at 0.68.
As for `O=C(/C=C/c1ccc(O)c(O)c1)OCCc1ccccc1` [CAFFEIC ACID PHENETHYL ESTER], 10 mg/kg produced 27.5% inhibition in vivo in the series on Mus musculus [1]. The logP in series [3] stood at 3.36.
In the same order, the values of `CC(C)CCOC(=O)/C=C/c1ccc(O)c(O)c1` are 75.8% and 3.21.
In the same order, the values of `CCOC(=O)/C=C/c1ccc(O)c(O)c1` [ETHYL CAFFEATE] are 58.1% and 1.93.
In the same order, the values of `CC(C)OC(=O)/C=C/c1ccc(O)c(O)c1` are 31% and 2.3.
In the series with Mus musculus [1], `CC(=O)Nc1ccc(O)cc1` [ACETAMINOPHEN] gave an inhibition in vivo at 10 mg/kg of 38%. In addition, the ED50 worked out at 133 µmol/kg in the series with Mus musculus [2] and 120 µmol/kg in the series with Mus musculus [4]. This compound also registered a logP in series [3] of 1.43.
For `COC(=O)/C=C/c1ccc(O)c(O)c1` [METHYLCAFFEATE], the inhibition in vivo at 10 mg/kg in the series on Mus musculus [1] turned out to be 54.5%. The compound further returned a logP in series [3] of 1.56.
`CC(C)COC(=O)/C=C/c1ccc(O)c(O)c1` registered an inhibition in vivo at 10 mg/kg in the series on Mus musculus [1] of 52%. The logP in [3] turned out to be 2.68.
In the same order, the values of `CCCCOC(=O)/C=C/c1ccc(O)c(O)c1` [BUTYL CAFFEATE] are 45% and 2.99.
For `CCCCCCCCOC(=O)/C=C/c1ccc(O)c(O)c1`, in that order: 46.2% and 5.02.
Regarding `CCCCCCCCCCCCOC(=O)/C=C/c1ccc(O)c(O)c1`, at 10 mg/kg the inhibition in vivo with Mus musculus [1] was 78.8%. In addition, the Activity with Mus musculus [5] was 34.4%; with Mus musculus [6], 65.2%; in the series with Mus musculus [7], 56.8%; in the series on Mus musculus [9], “Dose-dependent effect”; with Mus musculus [10] it was 46.3%; with Mus musculus [13], 20.7%. For the same compound, the Activity is 32.4% in the series on Mus musculus [15]; 22.2% in the series with Mus musculus [16]; 36.9% in the series on Mus musculus [17]; 45.7% in the series on Mus musculus [18]; “Dose-dependent effect” in the series with Mus musculus [19]; 25.6% with Mus musculus [20]. Further, the values for the Activity in the series on Mus musculus [21], with Mus musculus [22] and in the series with Mus musculus [4] were 56.2%, 58.6% and “Dose-dependent effect”, respectively. In addition, the ED50 in the series on Mus musculus [8] was 23.8 mg/kg; with Mus musculus [9] (setting [23]), 38.4 mg/kg; with Mus musculus [12] it was no less than 500 mg/kg; in the series on Mus musculus [14] it was 26.2 mg/kg; with Mus musculus [2], 5.25 mg/kg; with Mus musculus [19] (setting [23]), 46.6 mg/kg. Moreover, the result in the series on Mus musculus [11] was inactive. This compound also had a logP in series [3] of 7.04.
In the series with Mus musculus [1], `O=C(O)/C=C/c1ccc(O)c(O)c1` [CAFFEIC ACID] yielded an inhibition in vivo at 10 mg/kg of 34.6%.
In the series on Mus musculus [1], `O=C(/C=C/c1ccc(O)c(O)c1)OCc1ccccc1` [BENZYL CAFFEATE] showed an inhibition in vivo at 10 mg/kg of 8.8%. The logP in [3] is 3.15.
